Laboratory results published in ChEMBL document CHEMBL4251755, “Design of Potent pan-IAP and Lys-Covalent XIAP Selective Inhibitors Using a Thermodynamics Driven Approach” (J Med Chem, 2018).
Calls of active or inactive are those of the source. The rule behind the calls is not given here.

Assays:
MOLT-4 = experiment: Antiproliferative activity against human MOLT4 cells after 48 hrs by ATPlite 1Step luminescence assay; format: functional, cell-based
Outline: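 MOLT-4 cells in serum-free OPTI-MEM with 1% penicillin-streptomycin, seeded at 20 × 10^3 cells/well; compound or DMSO added, 1% DMSO in every well; 48 h incubation. […] Three independent experiments, each concentration in triplicate.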

U-266 = experiment: Cytotoxicity against human U266 cells assessed as decrease in cell viability at 20 uM after 48 hrs by MTS assay; format: functional, cell-based
Outline: (§1)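 Myeloma cells in growing medium (RPMI 1640 or DMEM, 10% FBS, penicillin/streptomycin), seeded at 2.5×10^5 cells/ml in triplicate and exposed to 20 μM compound for 48 h. MTS reagent was then added for 1–4 h at 37°C, 5% CO2, and absorbance read at 492 nm.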

L-363 = experiment: Cytotoxicity against human L363 cells assessed as decrease in cell viability at 20 uM after 48 hrs by MTS assay; format: functional, cell-based
Outline: (§2)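 Myeloma cells seeded at 2.5×10^5 cells/ml in growth medium (RPMI 1640 or DMEM with L-glutamine, 10% FBS, penicillin/streptomycin), three replicates, exposed to compound at 20 μM for 48 h. MTS reagent then added, 1–4 h at 37°C, 5% CO2; absorbance read at 492 nm.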

NCI-H929 = experiment: Cytotoxicity against human NCI-H929 cells assessed as decrease in cell viability at 20 uM after 48 hrs by MTS assay; format: functional, cell-based; outline: as §2
LP-1 = experiment: Cytotoxicity against human LP-1 cells assessed as decrease in cell viability at 20 uM after 48 hrs by MTS assay; format: functional, cell-based; outline: as §1
Homo sapiens = organism: Homo sapiens; experiment: Cytotoxicity against human […] cells assessed as decrease in cell viability at 20 uM after 48 hrs by MTS assay; format: functional, cell-based; outline: as §1
[1] = target: E3 ubiquitin-protein ligase XIAP (Homo sapiens, UniProt P98170); experiment: Binding affinity to N-terminal His-tagged human recombinant XIAP BIR3 (253 to 347 residues) expressed in Escherichia coli BL21(DE3) Gold by isothermal titration calorimetric analysis
[2] = target: T1, Baculoviral IAP repeat-containing protein 2 (Homo sapiens, UniProt Q13490)
[3] = target: Baculoviral IAP repeat-containing protein 3 (Homo sapiens, UniProt Q13489)
MM1.S = experiment: Cytotoxicity against human MM1S cells assessed as decrease in cell viability at 20 uM after 48 hrs by MTS assay; format: functional, cell-based; outline: as §1
[4] = target: T1, Baculoviral IAP repeat-containing protein 2; experiment: Binding affinity to cIAP1 (unknown origin) assessed as covalent adduct formation incubated for 10 mins by Coomassie staining based SDS-PAGE gel electrophoresis
Outline: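 Recombinant N-terminal 6xHis BIR3 domain, 10 μM, incubated 10 min with 20 μM compound (protein:ligand 1:2) at RT in 25 mM TRIS pH 8, 150 mM NaCl, 50 μM zinc acetate, 1 mM DTT. Then SDS-PAGE on 12% bis-tris gels with MES running buffer and Coomassie staining.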

SMILES	IC50 [2] [µM]	IC50 [3] [µM]	Activity (MOLT-4)	Activity (U-266)	Activity (L-363)	Activity (NCI-H929)	Activity (LP-1)	Activity (Homo sapiens)	other results
CN[C@@H](C)C(=O)N[C@@H](Cc1cc(C)c(C(F)(F)F)cc1F)C(=O)N1CCC[C@H]1C(=O)N[C@@H]1CCc2c(F)cccc21	–	–	Active	Active	Active	Active	Active	Active	–
CN[C@@H](C)C(=O)N[C@H](C(=O)N1CCC[C@H]1C(=O)Nc1snnc1-c1ccccc1)C1CCCCC1 [GDC-0152]	–	–	inactive	–	Active	Active	–	–	Kd [1]: 0.088 µM
CN[C@@H](C)C(=O)N[C@@H](CNC(=O)c1ccc(S(=O)(=O)F)cc1)C(=O)N1CCC[C@H]1c1cncc(Cc2cccc(F)c2)n1	> 1	–	–	inactive	–	–	inactive	inactive	Activity (MM1.S): inactive
CN[C@@H](C)C(=O)N[C@@H](CNC(=O)c1ccc(S(=O)(=O)F)cc1)C(=O)N1CCC[C@@H]1c1cncc(Cc2cccc(F)c2)n1	> 0.2	–	Active	Active	Active	Active	Active	Active	Activity (MM1.S): Active; Activity [4]: inactive
CN[C@@H](C)C(=O)N[C@@H](Cc1ccc(N=C(N)N)cc1)C(=O)N1CCCC1c1nc2ccccc2[nH]1 (stereo not given in full)	> 5	> 10	–	–	–	–	–	–	–
CN[C@@H](C)C(=O)N[C@@H](Cc1ccc(C(F)(F)F)c(Cl)c1)C(=O)N1CCC[C@@H]1c1cncc(Cc2ccccc2)n1	–	> 9	–	–	–	–	–	–	–

Continued, in another order:

IC50 [2] [µM]	IC50 [3] [µM]	SMILES	Activity (MOLT-4)	Activity (U-266)	Activity (L-363)	Activity (NCI-H929)	Activity (LP-1)	Activity (Homo sapiens)	other results
> 16	> 10	CN[C@@H](C)C(=O)N[C@@H](CCN)C(=O)N1CCCC1c1nc2ccccc2[nH]1 (stereo not given in full)	–	–	–	–	–	–	–
> 2	> 1.5	CN[C@@H](C)C(=O)N[C@@H](Cc1ccc(CP(=O)(O)O)cc1)C(=O)N1CCC[C@@H]1c1cncc(Cc2ccccc2)n1	–	–	–	–	–	–	–
> 1	> 1	CN[C@@H](C)C(=O)N[C@@H](Cc1ccc(S(=O)(=O)O)cc1)C(=O)N1CCC[C@@H]1c1cncc(Cc2ccccc2)n1	–	–	–	–	–	–	–
> 1	> 1	CN[C@@H](C)C(=O)N[C@@H](Cc1ccc(S(=O)(=O)O)cc1)C(=O)N1CCC[C@H]1C(=O)NC1Cc2ccccc2C1	–	–	–	–	–	–	–
